ChEMBL document CHEMBL4118021, “Studies of TAK1-centered polypharmacology with novel covalent TAK1 inhibitors” (Bioorg Med Chem, 2017)
Active and inactive are the calls of the source. The calls are words filed in the database; no cut-off is given here.

Assays:
[1] = biological target: Vasodilator-stimulated phosphoprotein (Homo sapiens) (UniProt P50552); assay: Binding affinity to VASP in human NCI-H23 cells at 1 uM by mass spectrometry based pull down assay; assay type: cell-based
[2] = biological target: Splicing factor 3B subunit 3 (Homo sapiens) (UniProt Q15393); assay: Binding affinity to SF3B3 in human NCI-H358 cells at 1 uM by mass spectrometry based pull down assay; assay type: cell-based
[3] = biological target: Long-chain-fatty-acid--CoA ligase 1 (Homo sapiens) (UniProt P33121); assay: Binding affinity to ACSL1 in human NCI-H358 cells at 1 uM by mass spectrometry based pull down assay; assay type: cell-based
Method in brief: (§1)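 NCI-H23 or NCI-H358 cells were grown and lysed. Lysates were incubated overnight at 4 °C with 1 μM biotinylated covalent probe or DMSO, then pulled down on streptavidin beads. Proteins were run on polyacrylamide gels and stained with Coomassie. Bands were excised, digested and identified by mass spectrometry.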

[4] = biological target: Quinone oxidoreductase (Homo sapiens) (UniProt Q08257); assay: Binding affinity to CRYZ in human NCI-H358 cells at 1 uM by mass spectrometry based pull down assay; assay type: cell-based
[5] = biological target: Elongation factor 1-gamma (Homo sapiens) (UniProt P26641); assay: Binding affinity to EEF1G in human NCI-H358 cells at 1 uM by mass spectrometry based pull down assay; assay type: cell-based
[6] = biological target: Carbonyl reductase [NADPH] 1 (Homo sapiens) (UniProt P16152); assay: Binding affinity to CBR1 in human NCI-H358 cells at 1 uM by mass spectrometry based pull down assay; assay type: cell-based
[7] = test system: NCI-H358; assay: Binding affinity to PTGES3L-AARSD1 in human NCI-H358 cells at 1 uM by mass spectrometry based pull down assay; assay type: cell-based
[8] = biological target: Small ribosomal subunit protein uS2 (Homo sapiens) (UniProt P08865); assay: Binding affinity to RPSA in human NCI-H23 cells at 1 uM by mass spectrometry based pull down assay; assay type: cell-based
[9] = biological target: AH receptor-interacting protein (Homo sapiens) (UniProt O00170); assay: Binding affinity to AIP in human NCI-H358 cells at 1 uM by mass spectrometry based pull down assay; assay type: cell-based; method in brief: as §1
[10] = biological target: Src substrate cortactin (Homo sapiens) (UniProt Q14247); assay: Binding affinity to CTTN in human NCI-H358 cells at 1 uM by mass spectrometry based pull down assay; assay type: cell-based
[11] = biological target: T1, Aurora kinase A (Homo sapiens) (UniProt O14965); assay: Binding affinity to AURKA in human NCI-H358 cells at 1 uM by mass spectrometry based pull down assay; assay type: cell-based
T1 sequence (whole entry): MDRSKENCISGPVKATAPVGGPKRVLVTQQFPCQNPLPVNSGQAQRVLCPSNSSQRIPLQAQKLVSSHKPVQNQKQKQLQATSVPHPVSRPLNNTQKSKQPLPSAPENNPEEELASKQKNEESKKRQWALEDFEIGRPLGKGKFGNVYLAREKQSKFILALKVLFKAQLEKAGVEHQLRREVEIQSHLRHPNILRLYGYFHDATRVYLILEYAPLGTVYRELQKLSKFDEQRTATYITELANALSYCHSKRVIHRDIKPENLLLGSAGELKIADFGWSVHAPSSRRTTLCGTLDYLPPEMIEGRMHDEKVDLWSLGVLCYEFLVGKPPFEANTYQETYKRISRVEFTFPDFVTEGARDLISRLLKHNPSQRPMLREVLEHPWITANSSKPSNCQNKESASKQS

[12] = biological target: Glyoxalase domain-containing protein 4 (Homo sapiens) (UniProt Q9HC38); assay: Binding affinity to GLOD4 in human NCI-H358 cells at 1 uM by mass spectrometry based pull down assay; assay type: cell-based
[13] = biological target: Polymeric immunoglobulin receptor (Homo sapiens) (UniProt P01833); assay: Binding affinity to PIGR in human NCI-H358 cells at 1 uM by mass spectrometry based pull down assay; assay type: cell-based
[14] = biological target: Deaminated glutathione amidase (Homo sapiens) (UniProt Q86X76); assay: Binding affinity to NIT1 in human NCI-H358 cells at 1 uM by mass spectrometry based pull down assay; assay type: cell-based
[15] = biological target: Tropomyosin alpha-3 chain (Homo sapiens) (UniProt P06753); assay: Binding affinity to TPM3 in human NCI-H358 cells at 1 uM by mass spectrometry based pull down assay; assay type: cell-based
[16] = biological target: Pigment epithelium-derived factor (Homo sapiens) (UniProt P36955); assay: Binding affinity to SERPINF1 in human NCI-H23 cells at 1 uM by mass spectrometry based pull down assay; assay type: cell-based
[17] = biological target: Carbonyl reductase [NADPH] 1 (Homo sapiens) (UniProt P16152); assay: Binding affinity to CBR1 in human NCI-H23 cells at 1 uM by mass spectrometry based pull down assay; assay type: cell-based
[18] = biological target: Lactoylglutathione lyase (Homo sapiens) (UniProt Q04760); assay: Binding affinity to GLO1 in human NCI-H23 cells at 1 uM by mass spectrometry based pull down assay; assay type: cell-based
[19] = biological target: Arginine--tRNA ligase, cytoplasmic (Homo sapiens) (UniProt P54136); assay: Binding affinity to RARS in human NCI-H358 cells at 1 uM by mass spectrometry based pull down assay; assay type: cell-based
[20] = biological target: Cyclin-G-associated kinase (Homo sapiens) (UniProt O14976); assay: Binding affinity to GAK in human NCI-H358 cells at 1 uM by mass spectrometry based pull down assay; assay type: cell-based
[21] = biological target: ADP-ribose glycohydrolase OARD1 (Homo sapiens) (UniProt Q9Y530); assay: Binding affinity to OARD1 in human NCI-H358 cells at 1 uM by mass spectrometry based pull down assay; assay type: cell-based
[22] = biological target: Aminoacyl tRNA synthase complex-interacting multifunctional protein 1 (Homo sapiens) (UniProt Q12904); assay: Binding affinity to AIMP1 in human NCI-H358 cells at 1 uM by mass spectrometry based pull down assay; assay type: cell-based; method in brief: as §1
[23] = biological target: Medium-chain specific acyl-CoA dehydrogenase, mitochondrial (Homo sapiens) (UniProt P11310); assay: Binding affinity to ACADM in human NCI-H23 cells at 1 uM by mass spectrometry based pull down assay; assay type: cell-based; method in brief: as §1
[24] = biological target: AP2-associated protein kinase 1 (Homo sapiens) (UniProt Q2M2I8); assay: Binding affinity to AAK1 in human NCI-H358 cells at 1 uM by mass spectrometry based pull down assay; assay type: cell-based; method in brief: as §1
[25] = biological target: Cyclin-dependent kinase-like 2 (Homo sapiens) (UniProt Q92772); assay: Inhibition of human CDKL2 (1 to 327 residues) expressed in bacterial expression system assessed as enzyme activity at 10 uM by KINOMEScan assay relative to control; parameters: scale not given: the % may be the effect or the level left
Method in brief: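 In vitro ATP-site competition binding assay (KinomeScan) across a panel of 456 kinases. Compound was tested at 1 and 10 μM. The read-out is the binding inhibition score relative to control.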

Sequence of Carbonyl reductase [NADPH] 1 (Homo sapiens) (P16152 whole entry): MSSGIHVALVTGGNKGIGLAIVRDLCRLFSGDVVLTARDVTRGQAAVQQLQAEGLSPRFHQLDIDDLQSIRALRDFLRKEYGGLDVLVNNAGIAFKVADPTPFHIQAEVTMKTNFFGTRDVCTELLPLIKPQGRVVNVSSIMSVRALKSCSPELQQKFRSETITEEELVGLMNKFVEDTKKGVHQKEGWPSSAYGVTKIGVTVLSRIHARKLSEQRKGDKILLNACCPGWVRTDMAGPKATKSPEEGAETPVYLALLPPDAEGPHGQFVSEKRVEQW
Sequence of Lactoylglutathione lyase (Homo sapiens) (Q04760 2-184 limits assumed): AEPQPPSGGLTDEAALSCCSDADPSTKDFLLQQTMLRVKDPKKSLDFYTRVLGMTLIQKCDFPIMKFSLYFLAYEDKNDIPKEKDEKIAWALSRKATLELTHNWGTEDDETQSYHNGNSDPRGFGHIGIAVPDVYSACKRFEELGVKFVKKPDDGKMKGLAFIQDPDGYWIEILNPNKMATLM
Sequence of Deaminated glutathione amidase (Homo sapiens) (Q86X76 whole entry): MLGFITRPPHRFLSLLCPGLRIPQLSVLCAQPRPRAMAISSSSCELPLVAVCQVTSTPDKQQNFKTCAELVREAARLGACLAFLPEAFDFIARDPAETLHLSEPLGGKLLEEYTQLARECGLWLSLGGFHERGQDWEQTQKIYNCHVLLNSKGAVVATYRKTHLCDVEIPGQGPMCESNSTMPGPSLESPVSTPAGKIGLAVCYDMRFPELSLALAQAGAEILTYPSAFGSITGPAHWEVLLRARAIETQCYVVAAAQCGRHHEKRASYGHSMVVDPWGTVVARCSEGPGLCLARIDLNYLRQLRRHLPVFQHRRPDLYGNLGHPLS
Sequence of Glyoxalase domain-containing protein 4 (Homo sapiens) (Q9HC38 whole entry, the tested form may be a part): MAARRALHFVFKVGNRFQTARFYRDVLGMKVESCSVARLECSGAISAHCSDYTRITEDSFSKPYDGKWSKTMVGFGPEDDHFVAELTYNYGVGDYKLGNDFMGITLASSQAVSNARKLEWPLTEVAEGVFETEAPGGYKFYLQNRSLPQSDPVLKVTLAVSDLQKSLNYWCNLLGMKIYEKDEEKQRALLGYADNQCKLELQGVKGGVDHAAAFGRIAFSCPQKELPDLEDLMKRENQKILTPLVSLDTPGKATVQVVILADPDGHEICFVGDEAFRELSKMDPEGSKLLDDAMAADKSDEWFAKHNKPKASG
Sequence of Elongation factor 1-gamma (Homo sapiens) (P26641 whole entry): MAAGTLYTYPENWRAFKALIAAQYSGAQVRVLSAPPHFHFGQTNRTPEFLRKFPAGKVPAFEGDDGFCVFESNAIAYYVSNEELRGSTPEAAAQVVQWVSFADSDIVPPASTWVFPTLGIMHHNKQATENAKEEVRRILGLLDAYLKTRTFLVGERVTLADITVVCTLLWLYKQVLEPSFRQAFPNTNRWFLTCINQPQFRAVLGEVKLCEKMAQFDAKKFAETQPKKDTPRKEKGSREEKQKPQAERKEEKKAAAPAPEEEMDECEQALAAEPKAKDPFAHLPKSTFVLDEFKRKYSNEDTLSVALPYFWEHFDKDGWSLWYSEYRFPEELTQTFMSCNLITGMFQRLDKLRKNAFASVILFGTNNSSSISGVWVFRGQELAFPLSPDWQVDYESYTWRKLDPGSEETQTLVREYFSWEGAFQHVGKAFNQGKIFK
Sequence of Pigment epithelium-derived factor (Homo sapiens) (P36955 whole entry): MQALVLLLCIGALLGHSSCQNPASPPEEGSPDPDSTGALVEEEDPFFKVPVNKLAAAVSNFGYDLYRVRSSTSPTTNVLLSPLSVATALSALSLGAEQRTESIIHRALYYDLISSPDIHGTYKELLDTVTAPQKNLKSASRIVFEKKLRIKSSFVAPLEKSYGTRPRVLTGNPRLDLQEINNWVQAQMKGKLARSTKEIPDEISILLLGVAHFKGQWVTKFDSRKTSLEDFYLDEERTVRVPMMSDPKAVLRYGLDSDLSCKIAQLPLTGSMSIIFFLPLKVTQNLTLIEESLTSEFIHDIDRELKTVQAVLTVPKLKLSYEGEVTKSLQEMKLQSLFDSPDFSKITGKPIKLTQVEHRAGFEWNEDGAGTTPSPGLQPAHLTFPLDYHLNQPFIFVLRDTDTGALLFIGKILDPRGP
Sequence of Cyclin-G-associated kinase (Homo sapiens) (O14976 whole entry): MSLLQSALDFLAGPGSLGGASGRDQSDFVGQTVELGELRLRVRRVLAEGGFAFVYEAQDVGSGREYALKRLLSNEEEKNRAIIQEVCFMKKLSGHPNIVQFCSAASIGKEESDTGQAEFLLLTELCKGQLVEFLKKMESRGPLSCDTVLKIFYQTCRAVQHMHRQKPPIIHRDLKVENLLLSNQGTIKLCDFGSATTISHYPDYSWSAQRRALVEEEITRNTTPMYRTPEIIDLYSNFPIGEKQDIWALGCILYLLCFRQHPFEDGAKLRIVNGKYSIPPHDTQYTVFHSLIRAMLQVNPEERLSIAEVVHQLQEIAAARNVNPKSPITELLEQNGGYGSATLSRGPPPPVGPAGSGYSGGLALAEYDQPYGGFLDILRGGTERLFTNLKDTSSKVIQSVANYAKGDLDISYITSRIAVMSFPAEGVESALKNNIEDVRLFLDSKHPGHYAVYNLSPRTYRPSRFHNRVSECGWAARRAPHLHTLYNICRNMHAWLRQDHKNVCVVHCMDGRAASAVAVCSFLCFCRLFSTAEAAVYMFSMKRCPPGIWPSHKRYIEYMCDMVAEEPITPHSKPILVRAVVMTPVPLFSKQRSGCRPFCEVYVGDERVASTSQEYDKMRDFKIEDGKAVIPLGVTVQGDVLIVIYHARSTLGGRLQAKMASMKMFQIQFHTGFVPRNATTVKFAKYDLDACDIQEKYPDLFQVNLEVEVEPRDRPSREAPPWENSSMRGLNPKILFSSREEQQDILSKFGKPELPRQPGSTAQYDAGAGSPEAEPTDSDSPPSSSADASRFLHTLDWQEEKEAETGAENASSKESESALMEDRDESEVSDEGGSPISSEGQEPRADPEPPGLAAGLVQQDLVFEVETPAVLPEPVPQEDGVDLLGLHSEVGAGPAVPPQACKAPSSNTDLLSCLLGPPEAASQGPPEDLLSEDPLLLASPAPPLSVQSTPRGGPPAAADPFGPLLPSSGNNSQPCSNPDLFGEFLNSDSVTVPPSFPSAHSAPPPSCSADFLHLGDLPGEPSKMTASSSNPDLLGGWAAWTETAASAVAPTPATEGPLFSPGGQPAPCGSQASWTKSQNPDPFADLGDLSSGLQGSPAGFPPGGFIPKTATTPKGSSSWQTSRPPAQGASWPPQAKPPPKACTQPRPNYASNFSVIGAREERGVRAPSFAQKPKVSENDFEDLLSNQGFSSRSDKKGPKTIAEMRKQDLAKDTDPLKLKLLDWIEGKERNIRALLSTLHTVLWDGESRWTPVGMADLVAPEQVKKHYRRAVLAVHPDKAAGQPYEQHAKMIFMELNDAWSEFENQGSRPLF
Sequence of Vasodilator-stimulated phosphoprotein (Homo sapiens) (P50552 whole entry): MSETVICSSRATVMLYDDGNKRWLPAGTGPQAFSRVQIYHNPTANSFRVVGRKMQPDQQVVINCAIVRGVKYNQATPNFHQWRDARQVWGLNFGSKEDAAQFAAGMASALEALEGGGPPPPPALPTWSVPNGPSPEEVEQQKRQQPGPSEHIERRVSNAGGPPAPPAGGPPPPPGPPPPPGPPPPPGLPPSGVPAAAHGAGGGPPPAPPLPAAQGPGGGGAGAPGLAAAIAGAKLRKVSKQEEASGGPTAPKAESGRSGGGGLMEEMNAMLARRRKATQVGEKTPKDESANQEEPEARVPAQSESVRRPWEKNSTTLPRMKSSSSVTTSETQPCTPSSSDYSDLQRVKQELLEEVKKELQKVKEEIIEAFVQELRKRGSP
Sequence of Tropomyosin alpha-3 chain (Homo sapiens) (P06753 whole entry): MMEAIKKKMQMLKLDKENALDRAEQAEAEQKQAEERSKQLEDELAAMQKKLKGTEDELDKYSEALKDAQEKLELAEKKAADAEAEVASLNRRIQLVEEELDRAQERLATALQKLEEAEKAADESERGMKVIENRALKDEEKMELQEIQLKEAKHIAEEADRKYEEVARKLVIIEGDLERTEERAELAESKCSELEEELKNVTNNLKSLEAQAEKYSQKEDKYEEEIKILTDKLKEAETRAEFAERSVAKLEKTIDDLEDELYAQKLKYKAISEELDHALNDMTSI
Sequence of AH receptor-interacting protein (Homo sapiens) (O00170 whole entry): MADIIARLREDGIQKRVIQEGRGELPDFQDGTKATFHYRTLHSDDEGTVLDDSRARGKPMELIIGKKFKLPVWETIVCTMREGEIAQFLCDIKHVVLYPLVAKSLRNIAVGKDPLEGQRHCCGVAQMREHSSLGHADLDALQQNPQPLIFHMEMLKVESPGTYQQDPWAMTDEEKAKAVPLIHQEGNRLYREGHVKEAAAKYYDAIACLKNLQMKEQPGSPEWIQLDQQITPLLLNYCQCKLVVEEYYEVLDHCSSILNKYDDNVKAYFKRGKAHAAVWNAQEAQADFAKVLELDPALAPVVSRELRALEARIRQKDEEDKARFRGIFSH
Sequence of Cyclin-dependent kinase-like 2 (Homo sapiens) (Q92772 whole entry, the tested form may be a part): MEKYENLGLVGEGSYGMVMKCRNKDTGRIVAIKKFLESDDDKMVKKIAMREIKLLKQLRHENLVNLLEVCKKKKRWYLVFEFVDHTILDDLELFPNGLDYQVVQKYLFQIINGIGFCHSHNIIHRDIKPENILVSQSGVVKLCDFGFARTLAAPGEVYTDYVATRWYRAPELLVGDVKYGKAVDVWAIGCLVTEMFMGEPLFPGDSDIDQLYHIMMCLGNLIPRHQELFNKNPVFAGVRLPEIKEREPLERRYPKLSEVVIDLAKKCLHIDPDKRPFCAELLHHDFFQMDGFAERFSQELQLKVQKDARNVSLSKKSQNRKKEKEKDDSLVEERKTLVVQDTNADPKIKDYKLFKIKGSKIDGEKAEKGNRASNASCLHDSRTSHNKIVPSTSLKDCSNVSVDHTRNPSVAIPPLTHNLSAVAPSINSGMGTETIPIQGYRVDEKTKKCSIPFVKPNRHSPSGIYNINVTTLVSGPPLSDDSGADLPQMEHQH
Sequence of ADP-ribose glycohydrolase OARD1 (Homo sapiens) (Q9Y530 whole entry): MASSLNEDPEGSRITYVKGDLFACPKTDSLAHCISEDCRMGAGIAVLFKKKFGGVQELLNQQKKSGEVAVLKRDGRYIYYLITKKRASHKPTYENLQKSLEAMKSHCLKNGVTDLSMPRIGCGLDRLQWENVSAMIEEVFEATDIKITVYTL

**Q.** `C=CC(=O)Nc1ccccc1Nc1nc(Nc2ccc(N3CCN(CCOCCOCCOCCNC(=O)CCCC[C@@H]4SC[C@@H]5NC(=O)N[C@@H]54)CC3)cc2)ncc1Cl` was tested. Which Activity [1] did it give?
**A.** The Activity was “Active”.

**Q.** What about the Activity [2] of the same molecule?
**A.** The Activity was “Active”.

**Q.** What about the Activity [3] of the same molecule?
**A.** Its Activity is “Active”.

**Q.** What about the Activity [4] of the same molecule?
**A.** The Activity was “Active”.

**Q.** What about the Activity [5] of the same molecule?
**A.** The Activity was “Active”.

**Q.** What about the Activity [6] of the same molecule?
**A.** The Activity was “Active”.

**Q.** What about the Activity [7] of the same molecule?
**A.** The Activity was “Active”.

**Q.** And the Activity [8]?
**A.** The Activity was “Active”.

**Q.** What about the Activity [9] of the same molecule?
**A.** The Activity was “Active”.

**Q.** And the Activity [10]?
**A.** The Activity was “Active”.

**Q.** What about the Activity [11] of the same molecule?
**A.** Its Activity is “Active”.

**Q.** What about the Activity [12] of the same molecule?
**A.** Its Activity is “Active”.

**Q.** What about the Activity [13] of the same molecule?
**A.** Its Activity is “Active”.

**Q.** What about the Activity [14] of the same molecule?
**A.** Its Activity is “Active”.

**Q.** What about the Activity [15] of the same molecule?
**A.** The Activity was “Active”.

**Q.** And the Activity [16]?
**A.** The Activity was “Active”.

**Q.** And the Activity [17]?
**A.** The Activity was “Active”.

**Q.** What about the Activity [18] of the same molecule?
**A.** Its Activity is “Active”.

**Q.** And the Activity [19]?
**A.** Its Activity is “Active”.

**Q.** What about the Activity [20] of the same molecule?
**A.** Its Activity is “Active”.

**Q.** What about the Activity [21] of the same molecule?
**A.** Its Activity is “Active”.

**Q.** What about the Activity [22] of the same molecule?
**A.** Its Activity is “Active”.

**Q.** And the Activity [23]?
**A.** The Activity was “Active”.

**Q.** What about the Activity [24] of the same molecule?
**A.** The Activity was “Active”.

**Q.** `COc1cc(O)c2c(c1)/C=C/C[C@H](O)[C@H](O)C(=O)/C=C\C[C@H](C)OC2=O` was tested. Which Activity [25] did it give?
**A.** The Activity was 8.6%.
